In ChEMBL document CHEMBL1127289, “DNA-directed alkylating agents. 6. Synthesis and antitumor activity of DNA minor groove-targeted aniline mustard analogues of pibenzimol (Hoechst 33258)” (J Med Chem, 1994):
Activity calls are given as the source filed them.

How the values were obtained:
[1] = system: P388; test: Concentration of the drug to inhibit wild type P388 murine leukemia cell growth in culture; format: functional, cell-based; conditions: Mus musculus
In short: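 P388 cells maintained in log phase in RPMI 1640 with 10% fetal calf serum. Drug present throughout 72 h growth. Final density read by a modified MTT method. IC50 is the nominal concentration reducing cell density to 50% of controls, with eight control cultures per plate.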

[2] = system: CHO-AA8; test: Concentration of the drug to inhibit chinese hamster ovary derived cell (AA8) growth in culture; format: functional, cell-based; conditions: Cricetulus griseus
In short: (§1)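 AA8 (wild-type) and UV4 (mutant) lines maintained in log phase in Alpha MEM with 10% fetal calf serum. Drug exposure for 18 h, ended by three washes in fresh medium, then a further 72 h growth. Cell density read by methylene blue staining. IC50 is the nominal concentration giving 50% of control density, with eight controls per plate. HF = IC50(AA8)/IC50(UV4).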

[3] = system: Nucleic Acid; test: (§2) Intrinsic association constant for reversible binding of compounds to calf thymus DNA at 20 degree C; format: functional; parameters: scale not given here; conditions: Bos taurus
[4] = organism: Mus musculus; test: Tested for percentage increase in lifespan of drug-treated tumor-bearing animals when treated at optimal dose; format: functional
In short: (§3)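 P388 leukemia: 10^6 tumor cells inoculated intraperitoneally. 24 h later (day 1), a single intraperitoneal dose in 0.1 mL of 30% v/v EtOH/water. The optimal dose is given in mg/kg. ILS is the percentage increase in lifespan at the optimal dose; ILS > 20% is considered significant. Groups of 6 animals, with long-term survivors counted.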

[5] = system: Mus musculus; test: Tested for the intraperitoneal optimal dose of 0.1 mL in tumor cells; format: functional; in short: as §3
[6] = (§4) Hypersensitivity factor(HF) was determined as ratio of IC50(AA8) to IC50(UV4); format: functional; in short: as §1
[7] = organism: Mus musculus; test: Tested for percentage increase in lifespan of drug-treated tumor-bearing animals when treated at optimal dose; Inactive; format: functional, organism-based; in short: as §3
[8] = system: CHO-AA8; test: as §4; format: functional, Cricetulus griseus; in short: as §1
[9] = system: Nucleic Acid; test: as §2; format: nucleic-acid assay; conditions: Bos taurus
[10] = organism: Mus musculus; test: Tested for percentage increase in lifespan of drug-treated tumor-bearing animals when treated at optimal dose; NA=Inactive; format: functional, organism-based; in short: as §3

CCN(CCCl)c1cc(CN(C)C)cc(NC(=O)c2ccc(C(=O)Nc3cc(CN(C)C)cc(N(CC)CCCl)c3)cc2)c1
IC50 [1]: 7 µM

CN1CCN(c2ccc3[nH]c(-c4ccc5[nH]c(CCCCCCc6ccc(N(CCCl)CCCl)cc6)nc5c4)nc3c2)CC1
IC50 [2]: 0.4 µM | DNA binding [3]: 3.89 M⁻¹ | ILS [4]: 23% | OD [5]: 8.9 mg/kg | IC50 [1]: 0.06 µM | Ratio [6]: 20

CN1CCN(c2ccc3[nH]c(-c4ccc5[nH]c(CCCc6ccc(N(CCCl)CCCl)cc6)nc5c4)nc3c2)CC1
IC50 [2]: 1.32 µM | DNA binding [3]: 4.55 M⁻¹ | ILS [7]: inactive | OD [5]: 5.9 mg/kg | IC50 [1]: 0.02 µM | Ratio [6]: 46

CN1CCN(c2ccc3[nH]c(-c4ccc5[nH]c(CCc6ccc(N(CCCl)CCCl)cc6)nc5c4)nc3c2)CC1
IC50 [2]: 0.33 µM | DNA binding [3]: 6.3 M⁻¹ | ILS [4]: 52% | OD [5]: 3.9 mg/kg | IC50 [1]: 0.01 µM | Ratio [6]: 47

CN1CCN(c2ccc3[nH]c(-c4ccc5[nH]c(-c6ccc(N(CCCl)CCCl)cc6)nc5c4)nc3c2)CC1
IC50 [2]: 1.68 µM | Ratio [8]: 24 | DNA binding [9]: 7.52 log M-1 | ILS [4]: 106% | OD [5]: 30 mg/kg | IC50 [1]: 0.8 µM

CN1CCN(c2ccc3[nH]c(-c4ccc5[nH]c(-c6ccc(O)cc6)nc5c4)nc3c2)CC1 [HOECHST 33258]
DNA binding [9]: 1.82 log M-1 | ILS [10]: inactive | OD [5]: 20 mg/kg | IC50 [1]: 1.2 µM

CN1CCN(c2ccc3[nH]c(-c4ccc5[nH]c(Cc6ccc(N(CCCl)CCCl)cc6)nc5c4)nc3c2)CC1
IC50 [2]: 1.5 µM | DNA binding [3]: 6.73 M⁻¹ | ILS [4]: 71% | OD [5]: 13.3 mg/kg | IC50 [1]: 0.85 µM | Ratio [6]: 59

CCN(CC)c1ccc(-c2nc3cc(-c4nc5cc(N6CCN(C)CC6)ccc5[nH]4)ccc3[nH]2)cc1
IC50 [2]: 10 µM | Ratio [8]: 1.5 | DNA binding [9]: 6.24 log M-1 | ILS [4]: 50% | OD [5]: 20 mg/kg | IC50 [1]: 1.2 µM

CN1CCN(c2ccc3[nH]c(-c4ccc5[nH]c(-c6ccc(N(C)CCCl)cc6)nc5c4)nc3c2)CC1
IC50 [2]: 5.75 µM | ILS [4]: 86% | OD [5]: 30 mg/kg | IC50 [1]: 0.5 µM | Ratio [6]: 14
